Experimental data reported in ChEMBL document CHEMBL1926564, “Design, synthesis and biological activity of original pyrazolo-pyrido-diazepine, -pyrazine and -oxazine dione derivatives as novel dual Nox4/Nox1 inhibitors” (Bioorg Med Chem, 2011).
pIC50: −log10 of the molar value.

Key:
Format in all cases: ADME
Cytochrome P450 2C9 = Cytochrome P450 2C9 (Homo sapiens, UniProt P11712); experiment: Inhibition of human recombinant CYP2C9 by mass spectrophotometry
Method in brief: (§1)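 Compound 0.1–25 µM (0.3% DMSO) incubated with microsomes, NADPH and isoform-specific probe substrate. CYP2C19, 2C9, 2D6, 3A4 metabolites measured by mass spectrometry; CYP1A2 by fluorescent metabolite. IC50 from reduced metabolite formation versus vehicle.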

[1] = Mutagenicity in micronucleus at 500 uM by in vitro assay
Cytochrome P450 3A4 = Cytochrome P450 3A4 (Homo sapiens, UniProt P08684); experiment: Inhibition of human recombinant CYP3A4 by mass spectrophotometry; method in brief: as §1
Chain of Cytochrome P450 3A4 (P08684 whole entry): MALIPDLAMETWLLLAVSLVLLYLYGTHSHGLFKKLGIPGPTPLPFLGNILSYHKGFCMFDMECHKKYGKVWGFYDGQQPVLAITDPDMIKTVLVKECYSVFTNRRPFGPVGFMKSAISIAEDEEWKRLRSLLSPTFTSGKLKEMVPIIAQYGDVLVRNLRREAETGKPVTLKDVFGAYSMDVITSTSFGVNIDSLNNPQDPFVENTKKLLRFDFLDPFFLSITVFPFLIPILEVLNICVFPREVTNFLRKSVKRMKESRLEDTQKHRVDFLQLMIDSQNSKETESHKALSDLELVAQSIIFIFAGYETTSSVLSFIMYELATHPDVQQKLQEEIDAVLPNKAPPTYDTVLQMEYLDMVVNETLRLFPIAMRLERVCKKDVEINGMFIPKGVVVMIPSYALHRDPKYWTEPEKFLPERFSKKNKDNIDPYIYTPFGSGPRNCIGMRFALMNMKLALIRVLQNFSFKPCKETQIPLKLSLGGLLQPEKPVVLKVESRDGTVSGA

Chain of Cytochrome P450 2C9 (P11712 whole entry, canonical isoform): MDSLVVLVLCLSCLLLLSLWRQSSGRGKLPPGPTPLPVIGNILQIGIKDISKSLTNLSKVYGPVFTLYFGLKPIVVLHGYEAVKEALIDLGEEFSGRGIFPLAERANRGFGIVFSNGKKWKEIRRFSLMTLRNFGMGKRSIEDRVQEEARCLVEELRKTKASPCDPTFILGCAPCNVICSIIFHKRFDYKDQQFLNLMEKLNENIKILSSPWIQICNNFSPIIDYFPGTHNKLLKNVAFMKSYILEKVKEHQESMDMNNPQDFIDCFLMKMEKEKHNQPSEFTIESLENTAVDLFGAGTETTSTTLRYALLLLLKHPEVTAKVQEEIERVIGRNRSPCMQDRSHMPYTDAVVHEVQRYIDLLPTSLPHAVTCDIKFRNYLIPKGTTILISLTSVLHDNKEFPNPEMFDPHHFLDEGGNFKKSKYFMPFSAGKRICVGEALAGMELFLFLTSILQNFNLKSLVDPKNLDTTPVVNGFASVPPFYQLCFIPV

## Cl.O=c1c2c3n(c(=O)cc2[nH]n1-c1ccccc1Cl)CCCN(Cc1ccccc1)C3
Cytochrome P450 2C9
  pIC50: < 4.60
[1]
  Activity: Non-toxic
Cytochrome P450 3A4
  pIC50: < 4.60
